Laboratory results as given in publication PMC3107912 (Bioorganic & medicinal chemistry letters, 2011).

What was measured:
Type in all cases: cell-based
S1P4 receptor = biological target: T1, S1P4 receptor (Homo sapiens, UniProt O95977); assay: S1P4 functional antagonist assay; settings: for fold less potent than the hit (1) at S1P4: versus hit compound 1
T1 sequence (O95977 1-384): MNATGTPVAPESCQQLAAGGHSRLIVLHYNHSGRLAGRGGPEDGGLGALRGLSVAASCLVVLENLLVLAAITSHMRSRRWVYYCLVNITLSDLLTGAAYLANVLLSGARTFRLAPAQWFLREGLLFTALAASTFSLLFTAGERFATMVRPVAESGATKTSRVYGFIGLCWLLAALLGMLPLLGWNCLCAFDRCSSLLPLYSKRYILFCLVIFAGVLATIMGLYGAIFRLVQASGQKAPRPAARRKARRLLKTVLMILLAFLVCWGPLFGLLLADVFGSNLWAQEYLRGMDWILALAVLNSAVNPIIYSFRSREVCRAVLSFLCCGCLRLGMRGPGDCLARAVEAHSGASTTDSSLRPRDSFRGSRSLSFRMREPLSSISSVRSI
How it was run: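 U2OS cells co-express a beta-arrestin/TEV protease fusion protein and a beta-lactamase reporter gene under the control of a UAS response element. Beta-lactamase expression is read as FRET from a cleavable, fluorogenic, cell-permeable beta-lactamase substrate. The test compound's antagonism of the S1P4 receptor is reported as an IC50.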

S1P1 = S1P1 (Homo sapiens, UniProt P21453); assay: S1P selectivity counter screen, functional assay at S1P1
S1P2 = S1P2 (Homo sapiens, UniProt O95136); assay: S1P selectivity counter screen, functional assay at S1P2
S1P3 = S1P3 (Homo sapiens, UniProt Q99500); assay: S1P selectivity counter screen, functional assay at S1P3
S1P3, sequence (Q99500 whole entry, species assumed): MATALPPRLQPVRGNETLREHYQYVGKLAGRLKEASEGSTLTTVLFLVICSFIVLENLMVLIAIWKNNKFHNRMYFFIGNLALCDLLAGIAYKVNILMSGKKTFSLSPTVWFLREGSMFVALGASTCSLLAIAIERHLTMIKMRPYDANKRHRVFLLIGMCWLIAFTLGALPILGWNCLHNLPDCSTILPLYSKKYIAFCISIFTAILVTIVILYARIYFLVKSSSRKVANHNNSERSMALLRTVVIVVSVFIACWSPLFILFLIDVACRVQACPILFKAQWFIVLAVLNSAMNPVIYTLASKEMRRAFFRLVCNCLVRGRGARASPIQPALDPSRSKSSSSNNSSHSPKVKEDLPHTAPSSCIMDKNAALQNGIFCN

S1P1, sequence (P21453 whole entry, species assumed): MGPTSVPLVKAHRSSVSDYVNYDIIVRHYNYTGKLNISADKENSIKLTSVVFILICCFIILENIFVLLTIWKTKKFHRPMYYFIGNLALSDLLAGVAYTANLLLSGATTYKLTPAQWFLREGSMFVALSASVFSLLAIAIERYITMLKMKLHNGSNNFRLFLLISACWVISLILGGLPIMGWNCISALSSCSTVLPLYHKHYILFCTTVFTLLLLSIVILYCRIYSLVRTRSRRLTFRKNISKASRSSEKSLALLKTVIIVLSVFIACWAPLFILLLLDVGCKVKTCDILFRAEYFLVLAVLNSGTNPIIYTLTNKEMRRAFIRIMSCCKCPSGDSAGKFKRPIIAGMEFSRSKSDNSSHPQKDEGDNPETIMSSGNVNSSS
S1P2, sequence (O95136 whole entry, species assumed): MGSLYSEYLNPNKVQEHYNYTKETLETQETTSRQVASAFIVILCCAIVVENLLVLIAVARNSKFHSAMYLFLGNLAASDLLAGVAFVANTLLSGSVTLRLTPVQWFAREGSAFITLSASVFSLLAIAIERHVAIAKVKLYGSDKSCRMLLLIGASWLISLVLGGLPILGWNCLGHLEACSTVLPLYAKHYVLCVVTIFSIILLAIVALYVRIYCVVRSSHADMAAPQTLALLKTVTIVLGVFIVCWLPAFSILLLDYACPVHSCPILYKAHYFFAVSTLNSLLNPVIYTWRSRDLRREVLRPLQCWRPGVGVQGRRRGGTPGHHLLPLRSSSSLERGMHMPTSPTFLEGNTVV

## Cc1cc(CO)cc(C)c1NC(=O)c1ccc(-c2cc(Cl)ccc2Cl)o1 [4t]
S1P4 receptor
  IC50: 0.036 µM

## Cc1cccc(C)c1N(C)C(=O)c1ccc(-c2ccccc2Cl)o1 [9c]
S1P4 receptor
  fold less potent than the hit (1) at S1P4: 3 fold

## O=C(c1ccc(-c2cc(Cl)ccc2Cl)o1)N1CCc2ccccc21 [4j]
S1P4 receptor
  S1P4 activity in words: suppressed completely the activity

## Cc1cccc(C)c1NC(=O)c1ccc(-c2cc(Cl)ccc2Cl)o1 [compound 1, 5-(2,5-dichlorophenyl)-N-(2,6-dimethylphenyl)furan-2-carboxamide]
S1P1
  IC50: > 25 µM
S1P2
  IC50: > 25 µM
S1P3
  IC50: > 25 µM

## Cc1cccc(C)c1NC(=O)c1ccc(-c2ccc(Cl)cc2Cl)o1 [9a]
S1P4 receptor; versus 9c
  fold less potent than mono-chlorinated 9c at S1P4: 7 fold
S1P4 receptor
  fold less potent than the hit (1) at S1P4: 25 fold

## Cc1cc(C)c(N(C)C(=O)c2ccc(-c3cc(Cl)ccc3Cl)o2)c(C)c1 [4r]
S1P4 receptor; versus 4q
  fold less potent than the homolog 4q at S1P4: approximately 128 fold

## Cc1cscc1-c1ccc(C(=O)Nc2c(C)cccc2C)o1 [9l]
S1P4 receptor; versus 9k
  fold more potent than 9k at S1P4: 1.5 fold

## Cc1cccc(C)c1NC(=O)c1ccc(-c2cccc(Cl)c2)o1 [9b]
S1P4 receptor
  fold less potent than the hit (1) at S1P4: 6 fold

## Cc1cccc(C)c1NC(=O)c1ccc(-c2c(C)cccc2C)o1 [9j]
S1P4 receptor
  S1P4 activity in words: inactive
